According to article PMC3064895 (Cancer Chemotherapy and Pharmacology, 2010):
Where “and” joins values, the source holds several entries; their conditions need not be identical. Identical values can stand only once. Like-named read-outs stand apart in the source and are kept apart here.

Legend:
[1] = QT/QTc interval on 12-lead Holter ECG; type: in vivo, patients with advanced cancer
[2] = cited from earlier work; for Incidence of treatment-emergent cardiac ischemia/infarction AEs: final safety analysis
Efficacy: tumor response = type: in vivo, patients with advanced cancer
Summary of the method: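 Adults with advanced cancer took the oral multitargeted kinase inhibitor at 400 mg bid, continuously, in 28-day cycles until progression or intolerance. Tumors were measured at screening and every 2 cycles and assessed locally by RECIST. Patients with ≥1 dose were included; patients were evaluable if radiologically re-evaluated or if they stopped for death or progression before re-evaluation. Descriptive statistics were used, with Kaplan–Meier for PFS.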

[3] = Safety: adverse events by NCI-CTCAE v3.0; type: in vivo, patients with advanced cancer
Summary of the method: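 Patients with advanced cancer took the oral kinase inhibitor at 400 mg bid, continuously, in 28-day cycles. Safety, including laboratory tests, was checked at screening, at baseline and on day 1 of each cycle. Treatment-emergent AEs were graded by NCI-CTCAE v3.0 for incidence, severity, seriousness and drug relationship, and summarized descriptively for all patients with ≥1 dose.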

[4] = Left ventricular ejection fraction; type: in vivo, patients with advanced cancer; conditions: for LVEF measurement, individual patient: RCC patient with diabetes (baseline 67%); for Mean (SD) change from baseline in LVEF(%): primary analysis population, Day 1 of cycle 3 (after 2 cycles), sorafenib 400 mg bid
[5] = over 12-h period, Day 1 of cycle 2
[6] = over 12-h period, Day 1 of cycle 2, listed as Sorafenib
[7] = retrospective analysis of 18 studies of sorafenib monotherapy

CNC(=O)c1cc(Oc2ccc(NC(=O)Nc3ccc(Cl)c(C(F)(F)F)c3)cc2)ccn1 [sorafenib]
Mean (SD) change from baseline in QTcB ([1]; 2 h post-dose, Day 1 of cycle 2): 0.5 (18.0) ms | Mean (SD) change from baseline in QTcB ([1]; 4 h post-dose, Day 1 of cycle 2): 2.0 (20.2) ms | Mean (SD) change from baseline in QTcB ([1]; 6 h post-dose, Day 1 of cycle 2): 1.6 (17.3) ms | Mean (SD) change from baseline in QTcB ([1]; 8 h post-dose, Day 1 of cycle 2): 0.2 (16.1) ms | Mean (SD) change from baseline in QTcB ([1]; 12 h post-dose, Day 1 of cycle 2): 2.9 (17.2) ms | Mean (SD) change from baseline in QTcB ([1]; Pre-dose, Day 1 of cycle 2): 1.1 (18.3) ms | Patients with a QTcB or QTcF value >500 ms ([1]; at any time during the study): No patient | Mean (SD) change from baseline in QTcB ([1]; at t max, Day 1 of cycle 2): 4.2 ms and 4 ms | Mean (SD) change from baseline in QTcB ([1]; at t max, Day 1 of cycle 2, listed as Sorafenib): 4.2 (19.2) ms | Patients with a ≥60-ms change from baseline in QTcB or QTcF ([1]; during the study): no patient | Mean (SD) maximal change from baseline in QT [1, 5]: 32.9 (24.1) ms | Mean (SD) maximal change from baseline in QTcB [1, 5]: 16.4 ms and 16 ms | Mean (SD) maximal change from baseline in QTcF [1, 5]: 19.8 ms and 20 ms | Mean (SD) maximal change from baseline in QTcB [1, 6]: 16.4 (15.3) ms | Mean (SD) maximal change from baseline in QTcF [1, 6]: 19.8 (14.4) ms | Mean increases from baseline by time point, QTcB (range) ([1]; over 12 h, after 1 cycle): 0.2 to 2.9 ms | Mean increases from baseline by time point, QTcF (range) ([1]; over 12 h, after 1 cycle): 4.2 to 5.8 ms | QTcF value, individual patient ([1]; patient with maximum prolongation, after 1 cycle, baseline 396.7 ms): 446.3 ms | Patients reporting cardiac ischemia/infarction AEs ([2]; RCC phase III, patients who crossed over from placebo to sorafenib): 1.4% | Incidence of treatment-emergent cardiac ischemia/infarction AEs ([2]; randomized phase III HCC study, placebo […]): 2.7% | Incidence of treatment-emergent cardiac ischemia/infarction AEs ([2]; randomized phase III RCC study, placebo 0.4%): 2.9% | Overall rate of CHF [2, 7]: 1.6% | Overall rate of MI [2, 7]: 1.5% | Treatment-emergent hypertension [2, 7]: 18.6% | PD as best response (Efficacy: tumor response; 48 patients evaluable for tumor response, RECIST): 27% | Patients alive (censored) at time of analysis (Efficacy: tumor response; ITT population (n = 53)): 87% | Patients who had died by the time of analysis (Efficacy: tumor response; ITT population (n = 53)): 13% | Median PFS (Efficacy: tumor response; ITT population (n = 53), 95% CI 2.8–6.4 months): 4.1 months | Median overall survival (Efficacy: tumor response; ITT population (n = 53), censored data): not estimable | Alopecia, drug-related, Grade ≥3 ([3]; N = 53): 0 (0) n (%) | Alopecia, drug-related, all grades ([3]; N = 53): 13 (25) n (%) | Dermal change, drug-related, Grade ≥3 ([3]; N = 53): 0 (0) n (%) | Dermal change, drug-related, all grades ([3]; N = 53): 6 (11) n (%) | Dermatology—other, drug-related, Grade ≥3 ([3]; N = 53): 1 (2) n (%) | Dermatology—other, drug-related, all grades ([3]; N = 53): 7 (13) n (%) | Diarrhea, drug-related, Grade ≥3 ([3]; N = 53): 1 (2) n (%) | Diarrhea, drug-related, all grades ([3]; N = 53): 15 (28) n (%) | Fatigue, drug-related, Grade ≥3 ([3]; N = 53): 1 (2) n (%) | Fatigue, drug-related, all grades ([3]; N = 53): 8 (15) n (%) | Hand-foot skin reaction, drug-related, Grade ≥3 ([3]; N = 53): 6 (11) n (%) | Hand-foot skin reaction, drug-related, all grades ([3]; N = 53): 16 (30) n (%) | Hypertension, drug-related, Grade ≥3 ([3]; N = 53): 1 (2) n (%) | Hypertension, drug-related, all grades ([3]; N = 53): 6 (11) n (%) | Mucositis, drug-related, Grade ≥3 ([3]; N = 53): 1 (2) n (%) | Mucositis, drug-related, all grades ([3]; N = 53): 8 (15) n (%) | Nausea, drug-related, Grade ≥3 ([3]; N = 53): 0 (0) n (%) | Nausea, drug-related, all grades ([3]; N = 53): 7 (13) n (%) | Pain, extremity—limb, drug-related, Grade ≥3 ([3]; N = 53): 0 (0) n (%) | Pain, extremity—limb, drug-related, all grades ([3]; N = 53): 12 (23) n (%) | Patients discontinued from the study because of AEs ([3]; N = 53): Seven | Patients with dose reductions ([3]; N = 53): 43.4% | Patients with dose reductions because of treatment-emergent AEs ([3]; N = 53): 32.1% | Patients with drug-related treatment-emergent serious AEs ([3]; N = 53): 4% | Patients with treatment interruptions ([3]; N = 53): 75.5% | Patients with treatment interruptions because of treatment-emergent AEs ([3]; N = 53): 43.4% | Rash/desquamation, drug-related, Grade ≥3 ([3]; N = 53): 3 (6) n (%) | Rash/desquamation, drug-related, all grades ([3]; N = 53): 20 (38) n (%) | Sensory neuropathy, drug-related, Grade ≥3 ([3]; N = 53): 0 (0) n (%) | Sensory neuropathy, drug-related, all grades ([3]; N = 53): 7 (13) n (%) | Any drug-related adverse event, Grade ≥3 ([3]; N = 53, sorafenib 400 mg bid): 16 n (%) and 16 (30) n (%) | Any drug-related adverse event, all grades ([3]; N = 53, sorafenib 400 mg bid): 43 n (%) and 43 (81) n (%) | Deaths during the study or within 30 days of the last dose ([3]; all secondary to disease progression, considered unrelated to study drug): Seven | Discontinuations because of drug-related AEs ([3]; of the patients discontinued because of AEs): 3 patients | LVEF measurement, individual patient ([4]; Day 1 of cycle 3, MUGA scan): 42.2% | LVEF measurement, individual patient ([4]; repeat MUGA scan (+16 days)): 50% | Mean (SD) change from baseline in LVEF(%) [4]: −0.8 (±8.6) LVEF(%) and −0.8 LVEF(%) | Mean (SD) change from baseline in LVEF(%) ([4]; listed as Sorafenib): −0.8 (8.6) LVEF(%)
